Assays:
P2Y12R (WT) [1] = molecular target: T1, P2Y12R (WT) (Homo sapiens, UniProt Q9H244); experiment: [3H]2MeSADP displacement, membranes; format: binding
P2Y12R (WT) [2] = molecular target: T2, P2Y12R (WT) (Homo sapiens, UniProt Q9H244, D294N); experiment: [3H]2MeSADP displacement, membranes; format: binding
P2Y12R (WT) [3] = molecular target: T2, P2Y12R (WT); experiment: saturation radioligand binding, membranes
Summary of the method: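 Receptor construct carrying the D294N mutation, with BRIL fused into ICL3, expressed in Sf9 cells. Membranes were prepared by homogenization, a 1,000g spin, then a 20,000g 60 min pellet. Saturation binding used [3H]2MeSADP (3.5 Ci mmol−1, 0.4–46 nM), 5 μg membrane protein, in Tris-HCl with 10 mM MgCl2. Nonspecific binding was defined with 10 μM P2Y12R antagonist. Filtration was followed by scintillation counting. Kd from independent experiments in duplicate.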

P2Y12R (WT) [4] = molecular target: P2Y12R (WT) (Homo sapiens, UniProt Q9H244, N159A); experiment: saturation radioligand binding, membranes
Sequence of P2Y12R (WT) (Homo sapiens, UniProt Q9H244, N159A) (Q9H244 whole entry N159A): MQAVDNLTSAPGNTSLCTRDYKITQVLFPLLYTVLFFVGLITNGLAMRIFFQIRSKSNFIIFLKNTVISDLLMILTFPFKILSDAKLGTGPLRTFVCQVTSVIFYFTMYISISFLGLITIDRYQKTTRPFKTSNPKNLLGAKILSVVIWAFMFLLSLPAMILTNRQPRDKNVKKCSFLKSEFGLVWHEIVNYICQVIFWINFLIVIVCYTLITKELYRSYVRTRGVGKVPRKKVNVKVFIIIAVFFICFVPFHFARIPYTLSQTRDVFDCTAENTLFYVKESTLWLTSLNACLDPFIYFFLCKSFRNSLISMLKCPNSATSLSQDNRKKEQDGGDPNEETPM
Summary of the method: (§1)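 Human P2Y12R (wild type or single alanine mutants) in pcDNA3.0, transiently transfected into COS7 cells and harvested 48 h later. Membranes: 1,000g spin, then 20,000g pellet for 60 min, stored at −80 °C. [3H]2MeSADP (3.5 Ci mmol−1, 0.4–46 nM) was incubated with 5 μg membrane protein in Tris-HCl with 10 mM MgCl2. Nonspecific binding was defined with 10 μM P2Y12R antagonist. Bound ligand was separated by filtration, washed with cold buffer and counted by scintillation. Kd is mean ± s.e.m., 3–6 independent experiments in duplicate.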

P2Y12R (WT) [5] = molecular target: T1, P2Y12R (WT); experiment: saturation radioligand binding, membranes
Summary of the method: as §1

P2Y12R (WT) [6] = molecular target: P2Y12R (WT) (Homo sapiens, UniProt Q9H244, S156A); experiment: saturation radioligand binding, membranes
Sequence of P2Y12R (WT) (Homo sapiens, UniProt Q9H244, S156A) (Q9H244 whole entry S156A): as the sequence (Q9H244 whole entry N159A) above, with S156A, A159N counted along it
Summary of the method: as §1

T2 sequence (Q9H244 whole entry D294N): as the sequence (Q9H244 whole entry N159A) above, with A159N, D294N counted along it
T1 sequence (Q9H244 whole entry): as the sequence (Q9H244 whole entry N159A) above, with A159N counted along it

Ki (P2Y12R (WT) [1])	Ki (P2Y12R (WT) [2])	Kd (P2Y12R (WT) [3])	Kd (P2Y12R (WT) [4])	Kd (P2Y12R (WT) [5])	Kd (P2Y12R (WT) [6])	Structure (SMILES)
332 ± 35 nM	169 ± 81 nM					Nc1ncnc2c1ncn2[C@@H]1O[C@H](COP(=O)(O)OP(=O)(O)O)[C@@H](O)[C@H]1O [ADP]
31.5 ± 11.9 nM						CCOC(=O)c1cc(C#N)c(N2CCC(C(=O)NS(=O)(=O)Cc3ccccc3)CC2)nc1C [AZD1283, Ethyl 6-(4-((benzylsulphonyl)carbamoyl)piperidin-1-yl)-5-cyano-2-methylnicotinate]
454 ± 110 nM	424 ± 193 nM					CCCSc1nc(N[C@@H]2C[C@H]2c2ccc(F)c(F)c2)c2nnn([C@@H]3C[C@H](OCCO)[C@@H](O)[C@H]3O)c2n1 [Ticagrelor]
275 ± 58 nM	72.8 ± 16.7 nM					Nc1c(S(=O)(=O)O)cc(Nc2ccc(Nc3ccccc3)c(S(=O)(=O)O)c2)c2c1C(=O)c1ccccc1C2=O [PSB-0739]
119 ± 19.8 nM	82.4 ± 28.5 nM					CSc1nc(N)c2ncn([C@@H]3O[C@H](COP(=O)(O)OP(=O)(O)OP(=O)(O)O)[C@@H](O)[C@H]3O)c2n1 [2MeSATP]
120 ± 7.3 nM	80.8 ± 16.8 nM	33.6 ± 10.2 nM	6.39 ± 0.94 nM	4.25 ± 0.87 nM	5.66 ± 0.72 nM	CSc1nc(N)c2ncn([C@@H]3O[C@H](COP(=O)(O)OP(=O)(O)O)[C@@H](O)[C@H]3O)c2n1 [2MeSADP, 2-methylthio-adenosine 5′-diphosphate]

Source: paper PMC4174307 (Nature, 2014)
